In ChEMBL document CHEMBL1142768, “2-(2-Furanyl)-7-phenyl[1,2,4]triazolo[1,5-c]pyrimidin-5-amine analogs as adenosine A2A antagonists: the successful reduction of hERG activity. Part 2” (Bioorg Med Chem Lett, 2005):

Key:
[1] = Inhibitory constant against Adenosine A2A receptor using [3H]SCH-58261 as radio ligand; set-up: species or system Homo sapiens
In short: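 Radioligand binding at the adenosine A2A receptor, run in duplicate; Ki reported as the mean of the duplicates.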

[2] = biological target: hERG (KCNH2) (Homo sapiens, UniProt Q12809); experiment: Percent inhibition of hERG by rubidium efflux FLIPR assay at concentration of 5 ug/mL; format: toxicity
[3] = system: Rattus norvegicus; experiment: Percent reduction of cataleptic effect in rat upon dosing at 3 mg/kg; 55/40; format: functional; set-up: scale not given: the % may be the effect or the level left
[4] = system: Rattus norvegicus; experiment: Percent reduction of cataleptic effect in rat upon dosing at 3 mg/kg; 28/0; format: functional; set-up: scale not given: the % may be the effect or the level left
[5] = system: Rattus norvegicus; experiment: Percent reduction of cataleptic effect in rat upon dosing at 3 mg/kg; 23/47; format: functional; set-up: scale not given: the % may be the effect or the level left
[6] = system: Rattus norvegicus; experiment: Percent reduction of cataleptic effect in rat upon dosing at 3 mg/kg; 34/43; format: functional; set-up: scale not given: the % may be the effect or the level left
[7] = system: Rattus norvegicus; experiment: Percent reduction of cataleptic effect in rat upon dosing at 3 mg/kg; 0/23; format: functional; set-up: scale not given: the % may be the effect or the level left
[8] = system: Rattus norvegicus; experiment: Percent reduction of cataleptic effect in rat upon dosing at 3 mg/kg; 23/32; format: functional; set-up: scale not given: the % may be the effect or the level left
[9] = system: Rattus norvegicus; experiment: Percent reduction of cataleptic effect in rat upon dosing at 3 mg/kg; 36/59; format: functional; set-up: scale not given: the % may be the effect or the level left
[10] = system: Rattus norvegicus; experiment: Percent reduction of cataleptic effect in rat upon dosing at 3 mg/kg; 13/13; format: functional; set-up: scale not given: the % may be the effect or the level left
[11] = system: Rattus norvegicus; experiment: Percent reduction of cataleptic effect in rat upon dosing at 3 mg/kg; 19/46; format: functional; set-up: scale not given: the % may be the effect or the level left
[12] = system: Rattus norvegicus; experiment: Percent reduction of cataleptic effect in rat upon dosing at 3 mg/kg; 10/12; format: functional; set-up: scale not given: the % may be the effect or the level left
[13] = system: Rattus norvegicus; experiment: Percent reduction of cataleptic effect in rat upon dosing at 3 mg/kg; 45/20; format: functional; set-up: scale not given: the % may be the effect or the level left

Sequence of hERG (KCNH2) (Q12809 whole entry): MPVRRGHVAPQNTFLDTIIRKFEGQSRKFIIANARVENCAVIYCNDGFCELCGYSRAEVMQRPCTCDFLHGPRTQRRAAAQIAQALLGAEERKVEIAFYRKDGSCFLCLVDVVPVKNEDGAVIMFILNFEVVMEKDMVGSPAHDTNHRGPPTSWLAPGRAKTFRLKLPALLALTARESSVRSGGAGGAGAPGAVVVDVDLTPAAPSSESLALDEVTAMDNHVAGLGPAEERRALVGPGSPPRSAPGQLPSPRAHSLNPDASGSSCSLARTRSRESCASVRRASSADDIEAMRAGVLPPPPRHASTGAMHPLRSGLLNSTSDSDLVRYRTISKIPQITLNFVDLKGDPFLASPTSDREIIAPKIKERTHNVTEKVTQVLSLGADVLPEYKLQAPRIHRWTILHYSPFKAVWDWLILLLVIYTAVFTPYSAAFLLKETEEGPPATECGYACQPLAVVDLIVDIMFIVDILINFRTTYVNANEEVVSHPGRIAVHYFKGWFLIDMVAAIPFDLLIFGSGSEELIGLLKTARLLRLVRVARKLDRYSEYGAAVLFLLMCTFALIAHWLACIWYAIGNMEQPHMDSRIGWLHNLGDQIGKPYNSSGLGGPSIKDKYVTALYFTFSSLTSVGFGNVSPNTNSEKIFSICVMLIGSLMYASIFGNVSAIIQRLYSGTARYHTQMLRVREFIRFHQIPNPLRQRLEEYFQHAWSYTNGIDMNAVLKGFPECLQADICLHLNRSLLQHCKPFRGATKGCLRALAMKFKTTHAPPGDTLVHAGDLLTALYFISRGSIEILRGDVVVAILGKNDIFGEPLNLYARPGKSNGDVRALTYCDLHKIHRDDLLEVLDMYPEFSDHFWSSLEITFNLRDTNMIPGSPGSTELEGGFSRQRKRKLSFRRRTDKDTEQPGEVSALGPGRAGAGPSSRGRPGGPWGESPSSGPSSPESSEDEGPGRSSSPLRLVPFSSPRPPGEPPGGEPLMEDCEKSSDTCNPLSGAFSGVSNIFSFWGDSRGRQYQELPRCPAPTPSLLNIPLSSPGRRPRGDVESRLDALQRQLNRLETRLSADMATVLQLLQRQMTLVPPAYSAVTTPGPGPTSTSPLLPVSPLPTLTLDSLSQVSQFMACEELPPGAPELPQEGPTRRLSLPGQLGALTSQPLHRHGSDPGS

SMILES	Ki [1] [nM]	inhibition at 5 ug/mL [2]	other results
COCCOc1ccc(N2CCN(c3cccc(-c4cc5nc(-c6ccco6)nn5c(N)n4)c3)CC2)cc1	1	-4% (not active)	Activity [3]: 55%
CC1CN(CC(=O)N2CCN(c3cccc(-c4cc5nc(-c6ccco6)nn5c(N)n4)c3)CC2)CCO1 (stereo not drawn)	0.8	-3% (not active)	Activity [4]: 28%
COCCOc1cccc(N2CCN(Cc3cccc(-c4cc5nc(-c6ccco6)nn5c(N)n4)c3)CC2)c1		68%	
Nc1nc(-c2cccc(N3CCN(C(=O)CN4CCOCC4)CC3)c2)cc2nc(-c3ccco3)nn12	0.5	5%	Activity [5]: 47%
Nc1nc(-c2cccc(N3CCC(=O)CC3)c2)cc2nc(-c3ccco3)nn12	1.3		
CCCCOC(=O)N1CCN(c2cccc(-c3cc4nc(-c5ccco5)nn4c(N)n3)c2)CC1	0.5	-3% (not active)	Activity [6]: 43%
CC(C)OC(=O)N1CCN(c2cccc(-c3cc4nc(-c5ccco5)nn4c(N)n3)c2)CC1	1	8%	Activity [7]: 23%
Nc1nc(-c2cccc(N3CCN(CCN4CCOCC4)CC3)c2)cc2nc(-c3ccco3)nn12	1.3	13%	Activity [8]: 32%
Nc1nc(-c2cccc(CO)c2)cc2nc(-c3ccco3)nn12		15%	
Nc1nc(-c2cccc(N3CCC(N4CCOCC4)CC3)c2)cc2nc(-c3ccco3)nn12	0.8	1%	Activity [9]: 59%
Nc1nc(-c2cccc(N3CCNCC3)c2)cc2nc(-c3ccco3)nn12	5.7		
CC(C)S(=O)(=O)N1CCN(c2cccc(-c3cc4nc(-c5ccco5)nn4c(N)n3)c2)CC1	0.5	10%	Activity [10]: 13%
COCCOc1cccc(N2CCN(c3cccc(-c4cc5nc(-c6ccco6)nn5c(N)n4)c3)CC2)c1	2.3	3%	Activity [11]: 46%
CC(C)(C)CNC1CCN(c2cccc(-c3cc4nc(-c5ccco5)nn4c(N)n3)c2)CC1	18	9%	Activity [12]: 12%
COCCOc1ccc(N2CCN(Cc3cccc(-c4cc5nc(-c6ccco6)nn5c(N)n4)c3)CC2)cc1		81%	
Nc1nc(-c2cccc(N3CCC4(CC3)OCCO4)c2)cc2nc(-c3ccco3)nn12	0.4	8%	Activity [13]: 45%
